Compound activity deposited in PubChem by several laboratories.
Calb FLC – C. albicans growth modulation with fluconazole | growth inhibition, % (concentration not given with the values) | C. albicans CaCi-2 (fluconazole-resistant clinical isolate) + fluconazole, Alamar Blue growth, 48 h | 300,000 tested, 0.57% active | AID 1979;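 active means growth inhibition above about 58% in most replicates, limit read from the data, passing the limit was not always enough; inconclusive means exactly half the replicates above a set limit; inactive means most replicates below a set limit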;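 further: all wells also contain fluconazole at 8 µg/ml as a sub-toxic cotreatment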
SKKanGAS inh – SKKanGAS growth inhibition | inhibition, % at 7.5 µM | S. pyogenes SKKanGAS, kanamycin growth, BacTiter-Glo, 6 h | 300,000 tested, 1.3% active;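 active means mean replicate score, as percent of positive control median, at least 50; inconclusive means mean below 50 but one replicate at or above 50; inactive means mean and every replicate below 50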;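 further: strain carries kanamycin resistance gene driven by streptokinase promoter and grows in 40 µg/ml kanamycin; loss of luminescence reflects streptokinase promoter inhibition or plain growth inhibition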
CSC inhib – blocks cancer stem cells. 300,000 tested, 1.1% active. inhibition, % at 7.5 µM. cancer stem cell-like cells viability, luminescence; in the data active means inhibition above about 75%; inconclusive means no clear call, values can overlap the other calls; tested in HMLE shEcad cells
T cruzi inh – T. cruzi replication inhibition; 300,000 tested, 1.4% active; T. cruzi beta-gal in NIH3T3, luminescence, 90 h; inhibition, % (test concentration not listed);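 active means mean inhibition across valid replicates above about 55%, limit read from the data; inconclusive means mean below that limit but half or more replicates reach it; inactive means mean below it, under half of replicates reach it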;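 further: signal also drops with host cell toxicity which is not excluded here; higher percent means less beta-gal luminescence so fewer parasites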
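Incubation – ≥90 h infection period, 3 h prior cell attachment · System – NIH/3T3 fibroblasts plus reporter T. cruzi · Doses – compound pinned at 50 nL/well, DMSO · Read-out basis – percent inhibition of parasite-derived β-gal signal · Signal – luminescent β-galactosidase signal after 60 min lysis · Also added – 5000 T. cruzi trypomastigotes/well · Medium – Low-serum DMEM with 2% FBS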
Mdm2-MdmX inh – human Mdm2/MdmX binding inhibition. inhibition, % at 8 µM. SaOS-2 split-luciferase Mdm2/MdmX complementation, luminescence. O15151+Q00987. 330,000 tested, 3% active;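 active means inhibition of at least 50% at 8 µM in the primary screen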
Target sequence (O15151 whole entry, looked up): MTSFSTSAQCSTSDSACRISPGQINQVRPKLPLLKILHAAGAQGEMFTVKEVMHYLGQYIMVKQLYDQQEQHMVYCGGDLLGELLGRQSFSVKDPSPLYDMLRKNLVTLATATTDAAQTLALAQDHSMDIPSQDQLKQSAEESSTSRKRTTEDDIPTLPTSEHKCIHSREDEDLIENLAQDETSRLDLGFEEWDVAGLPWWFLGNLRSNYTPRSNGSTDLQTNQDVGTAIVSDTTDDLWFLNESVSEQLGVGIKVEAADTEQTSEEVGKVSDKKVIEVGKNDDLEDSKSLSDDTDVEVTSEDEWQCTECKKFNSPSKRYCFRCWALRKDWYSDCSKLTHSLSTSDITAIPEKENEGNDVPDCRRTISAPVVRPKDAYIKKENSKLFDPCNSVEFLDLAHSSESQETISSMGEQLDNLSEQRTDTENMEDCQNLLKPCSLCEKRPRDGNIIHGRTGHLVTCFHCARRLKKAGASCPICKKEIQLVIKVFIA
Target sequence (Q00987 whole entry, looked up): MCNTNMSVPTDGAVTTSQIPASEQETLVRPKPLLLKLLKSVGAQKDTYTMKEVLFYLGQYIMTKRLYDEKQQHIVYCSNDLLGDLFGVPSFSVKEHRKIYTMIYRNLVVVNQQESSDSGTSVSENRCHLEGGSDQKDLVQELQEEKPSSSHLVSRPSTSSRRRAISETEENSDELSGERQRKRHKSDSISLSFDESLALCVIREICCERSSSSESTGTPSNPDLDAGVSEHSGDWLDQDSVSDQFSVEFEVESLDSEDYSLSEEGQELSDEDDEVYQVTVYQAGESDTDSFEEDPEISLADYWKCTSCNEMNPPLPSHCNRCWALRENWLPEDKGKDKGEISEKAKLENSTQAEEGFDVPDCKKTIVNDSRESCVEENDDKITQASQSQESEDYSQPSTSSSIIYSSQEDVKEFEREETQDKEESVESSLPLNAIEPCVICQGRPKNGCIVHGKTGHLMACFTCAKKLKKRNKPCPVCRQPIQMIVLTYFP
Beta cell apopt – beta cell apoptosis inhibition. INS-1E cytokine-induced death, ATP luminescence, 48 h; percent of positive-control rescue, neutral wells zero. protection from apoptosis, % (no concentration beside the values). 300,000 tested, 0.8% active. AID 435005;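 active means Every replicate reaches about 75%, or at least half do and their mean reaches it too, limit read from the data; inconclusive means At least half of replicates reach the limit but their mean does not; inactive means Under half of replicates reach the limit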;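 further: higher means more ATP so stronger rescue from cytokine killing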
Large screens that a line does not name were inactive. In the library only some 5.7% were active in any assay of this set; here they are far more common.

COc1ccc(N2CCN(C(=O)c3ccc(Cn4c(=S)[nH]c5ccc(N6CCOCC6)cc5c4=O)cc3)CC2)cc1	T cruzi inh 68
COc1cccc(N2CCN(C(=O)CN3C(=O)NC(C)(c4ccc5ccccc5c4)C3=O)CC2)c1 (stereo not given)	none (no result: Calb FLC)
COc1ccc(Nc2nc(CN3CCOCC3)nc3sc4c(c23)CCC(C)C4)cc1OC (stereo not given)	none
O=C(Nc1nc(=O)c2ccccc2s1)c1ccccc1	Calb FLC 87
COCC(C)(C)COS(N)(=O)=O	none
C=C(C)COc1ccc(-c2[nH]ncc2Oc2ccc(OC)cc2)c(O)c1	SKKanGAS inh 55.7, CSC inhib inconclusive
CNc1ccccc1C(C)(C)c1cc(-c2cc(C)cc(C)c2)no1	CSC inhib 97
CCOc1ccc(Nc2cc(C)c3ccccc3n2)cc1	none
O=C(Nc1ccc(Cl)c(S(=O)(=O)N2CCOCC2)c1)[C@@H]1CCCN1C(=O)c1cccs1	none (no result: Calb FLC, SKKanGAS inh, CSC inhib, T cruzi inh)
Nc1cc(=O)[nH]c(SCC(=O)Nc2ccc(N3CCOCC3)cc2)n1	none (no result: Calb FLC, SKKanGAS inh, T cruzi inh)
Cc1onc(C(=O)Nc2sc3c(c2C#N)CCCC3)c1[N+](=O)[O-]	Calb FLC 82
CCCCn1c(=O)[nH]c(=O)c2c1nc(-c1ccc(-c3ccccc3Br)o1)n2CC	Calb FLC 104
CNc1ccccc1C(C)(C)c1cc(-c2cccc(OC)c2)no1	none (no result: CSC inhib)
O=C(NCCc1ccccc1)c1ccc(S(=O)(=O)N2CCCC2)cc1	none (no result: Calb FLC, SKKanGAS inh, CSC inhib, T cruzi inh)
O=C(COC(=O)c1ccccc1-n1cnnn1)c1ccc(F)cc1	none (no result: Calb FLC)
C=CCOc1ccc(C2=NOC(C(=O)Nc3ccc4c(c3)OCCO4)C2)cc1 (stereo not given)	none
Cc1cccc(-n2nc([N+](=O)[O-])c(=NCc3cccnc3)n2O)c1	T cruzi inh 55
C=C(C)COc1ccc(-c2nc(N)ncc2-c2ccc(Br)cc2)c(O)c1	SKKanGAS inh 96.4, CSC inhib 106.6
CC(CNC(=S)Nc1cc(F)cc(F)c1)CSc1ccc(Cl)cc1 (stereo not given)	SKKanGAS inh 55, CSC inhib 87
COc1ccc(OC)c(/C=N/n2c(-c3n[nH]c4c3CCC4)n[nH]c2=S)c1	SKKanGAS inh 50
CCOC(=O)c1ccc(Nc2nc(C)cc(C)n2)cc1	none (no result: Mdm2-MdmX inh)
CCOc1ccc(NC(=O)Nc2ccc(Cc3ccncc3)cc2)cc1	CSC inhib 80
CC(/C=C1\SC(=O)N(CC(=O)Nc2cccc(O)c2)C1=O)=C\c1ccccc1	CSC inhib 117
Cc1ccc(NC(=O)CN2C(=O)NC3(CCCCC3C)C2=O)cc1S(=O)(=O)N1CCCCC1 (stereo not given)	none
O=c1cc(-c2ccccc2Cl)oc2ccc([N+](=O)[O-])c(O)c12	SKKanGAS inh 87
CCOc1ccc(OCCC(=O)N(CC)CC(=O)NCc2ccc(Cl)cc2)cc1	none
COc1ccccc1-c1cc(=O)c2c(O)ccc([N+](=O)[O-])c2o1	SKKanGAS inh 70
COc1ccc2c(C)nc(Nc3nc(C)c(C)c(=O)[nH]3)nc2c1	Calb FLC inconclusive, CSC inhib 105.9
O=[N+]([O-])c1nn(-c2ccc(Cl)cc2)n(O)c1=NCc1cccnc1	Calb FLC 88
COc1ccc(OC2C(=O)N(Cc3ccc4c(c3)OCO4)C2c2sccc2C)cc1 (stereo not given)	Calb FLC 93, CSC inhib 117
CN1/C(=C\C(=O)c2cccs2)C(C)(C)c2ccccc21	none
CCOC(=O)c1cnc2ccc(OCC)cc2c1N1CCN(c2ccccc2)CC1	Beta cell apopt 105
CCOc1ccc(/C(O)=C2/C(=O)C(=O)N(c3ccccn3)C2c2ccc(Cl)cc2)c(C)c1 (stereo not given)	SKKanGAS inh 64 (no result: Mdm2-MdmX inh)
c1cncc(-c2nc(NCCCN3CCOCC3)c3c4c(sc3n2)CCC4)c1	T cruzi inh 73
CC(/C=N/NC(=O)c1cc(-c2ccc(C)s2)[nH]n1)=C\c1ccccc1	CSC inhib 86.9
Oc1ccc(Br)cc1/C=N/Nc1nc(N2CCCCC2)nc(N2CCOCC2)n1	SKKanGAS inh inconclusive, T cruzi inh 74.0
S=C(NCCc1ccccc1)N/N=C/c1ccc(Cl)cc1	SKKanGAS inh 65
O=C(O)c1ccc(N/N=C/C=C/c2ccccc2[N+](=O)[O-])cc1	none
CCc1ccc(NC(=O)Nc2ccsc2C(=O)OC)cc1	none
COCCN(C(=O)c1snc(C(N)=O)c1N)C(C(=O)NC1CCCCC1)c1ccc(N(C)C)cc1 (stereo not given)	none
CC(=O)Nc1ccc(-c2csc(NC(=O)c3ccc(C)o3)n2)cc1	none
COc1ccc(-n2cc(-c3ccccc3)[n+]3c2CCCCC3)cc1	T cruzi inh 81.4, Beta cell apopt 99.1
CC(=O)N1CCOc2ccc(S(=O)(=O)NC[C@H]3O[C@@H](n4cnc5c(N)ncnc54)[C@H](O)[C@@H]3O)cc21	none (no result: Calb FLC, SKKanGAS inh, CSC inhib, T cruzi inh, Beta cell apopt)
CNCCCOc1ccc(Cl)cc1C(C)(C)C	T cruzi inh 55 (no result: Beta cell apopt)
N#CCCN(C(=O)COC(=O)CCc1c[nH]c2ccccc12)c1ccccc1	none (no result: Beta cell apopt)
COc1ccccc1C1CCN(C(=O)c2ccc(C(C)(C)C)cc2)CC1	none
CC(C)Cn1c2c(c(O)c(C(=O)Nc3ncccc3O)c1=O)CCCC2	SKKanGAS inh 89.5
CC(C)(C)C(=O)NC(NC(=S)Nc1sc2c(c1C#N)CCCC2)C(Cl)(Cl)Cl (stereo not given)	SKKanGAS inh 49.8 (no result: CSC inhib)
CCCc1cc(=O)oc2cc(C)cc(O)c12	Calb FLC inconclusive
CCOc1ccc(OCC)c(NC(=O)CN2CCN(c3cc(C)ccc3C)CC2)c1	T cruzi inh 70
O=C(NNc1ccccc1)C(=O)NNS(=O)(=O)c1ccc(CCCl)cc1	Calb FLC 86, CSC inhib 105, T cruzi inh 72
O=C(Nc1ccc(N2CCCCC2)cc1)c1cncc(Br)c1	none
CCc1ccc(C(=O)Cc2cc3cccc(OC)c3oc2=O)cc1	none
CN(C)c1cc[n+](Cc2c(Cl)cccc2Cl)cc1	Beta cell apopt 97
CC(=O)c1ccccc1NC(=O)COC(=O)CCC1CCCC1	none (no result: Calb FLC, SKKanGAS inh, T cruzi inh)
O=C(NC1CC1)C1=C[C@H](c2csc3ccccc23)C[C@H](OCCCCO)O1	none
COc1ccc(Cl)cc1C(=O)C1CCCN(Cc2cnc(N3CCOCC3)s2)C1 (stereo not given)	T cruzi inh 71.6 (no result: Beta cell apopt)
